The source made the active and inactive calls. The rule behind the calls is not given here.

In the first data set the target is T1, D(4) dopamine receptor (Homo sapiens) (UniProt P21917).
T1 sequence (whole entry): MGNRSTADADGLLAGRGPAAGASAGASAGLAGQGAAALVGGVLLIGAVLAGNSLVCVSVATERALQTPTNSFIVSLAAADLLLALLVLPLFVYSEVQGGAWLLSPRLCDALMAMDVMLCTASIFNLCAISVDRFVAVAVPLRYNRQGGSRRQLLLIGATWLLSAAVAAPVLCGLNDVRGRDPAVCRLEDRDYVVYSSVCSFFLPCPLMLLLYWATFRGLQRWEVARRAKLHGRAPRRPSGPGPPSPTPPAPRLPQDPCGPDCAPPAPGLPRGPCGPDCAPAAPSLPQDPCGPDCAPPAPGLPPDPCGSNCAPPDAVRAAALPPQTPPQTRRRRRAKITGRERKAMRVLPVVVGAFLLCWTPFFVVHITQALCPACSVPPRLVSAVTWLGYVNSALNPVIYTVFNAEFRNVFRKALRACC
In words: Agonist activity at human D4.4 receptor in HEK293 cells coexpressing G-alpha-qo5 by FLIPR upto 10 uM. It is filed as functional, cell-based.
Details: not given
For `COc1ccc(C2CCN(CC(=O)Nc3cccc(C)c3)CC2)cc1`, the result was inactive. Turning to `Cc1cccc(NC(=O)CN2CCC(c3ccc(F)cc3)CC2)c1`, the result was inactive.

Another data set deals with T2, D(4) dopamine receptor (Homo sapiens, UniProt P21917).
T2 sequence (P21917 whole entry): T1 sequence (whole entry)
Briefly: Agonist activity at human D4.4 receptor in HEK293 cells coexpressing G-alpha-qo5 by FLIPR. It is filed as functional, cell-based.
Details: not given
Turning to `O=C(NCN1CCC(c2cccc[n+]2[O-])CC1)c1ccccc1`, the EC50 came to 532 nM.

Consider `Cc1cccc(C(=O)NCN2CCC(c3nccs3)CC2)c1`, for which the EC50 amounted to 9.8 nM. Regarding `O=C(CN1CCC(c2cccc[n+]2[O-])CC1)Nc1ccc(F)cc1C(F)(F)F`, a half-maximal effect (EC50) was put at 473 nM.

With `Cc1ccc(Cl)c(NC(=O)CN2CCC(c3cccc[n+]3[O-])CC2)c1Cl`, a half-maximal response (EC50) required 346 nM. Same read-out and setting: for `O=C(NCN1CCC(c2cccc[n+]2[O-])CC1)c1ccc(OC(F)(F)F)c(Cl)c1` the value was 170 nM. On the same count and under the same terms, for `O=C(CN1CCC(c2cccc[n+]2[O-])CC1)Nc1cccc(F)c1` the value was 160 nM; for `COc1cccc(C(=O)NCN2CCC(c3cccc[n+]3[O-])CC2)c1C`, 685 nM. Turning to `Cc1cccc(Cl)c1NC(=O)CN1CCC(c2ccccn2)CC1`, it took 60 nM to reach a half-maximal effect (EC50). `Cc1cccc(NC(=O)CN2CCC(c3ccc(O)cc3)CC2)c1` showed an EC50 of 70 nM. On the same count and under the same terms, to `COc1cccc(C)c1NC(=O)CN1CCC(c2cccc[n+]2[O-])CC1` belongs 340 nM; to `C=Cc1cccc(C(=O)NCN2CCC(c3cccc[n+]3[O-])CC2)c1`, 68 nM. Still for that read-out and setting: to `COc1ccccc1C1CCN(CC(=O)Nc2cccc(C)c2)CC1` belongs 420 nM; to `Cc1cccc(NC(=O)CN2CCC(c3cccc(O)c3)CC2)c1`, 8 nM; to `Cc1ccc(C(=O)NCN2CCC(c3cccc[n+]3[O-])CC2)cc1C`, 38 nM. On the same count and under the same terms, to `COc1cc(C(=O)NCN2CCC(c3cccc[n+]3[O-])CC2)ccc1Cl` belongs 159 nM. In the case of `CCc1cccc(NC(=O)CN2CCC(c3cccc[n+]3[O-])CC2)c1`, the half-maximal effective concentration (EC50) came out at 95 nM. The same measure, in the same setting: to `Cc1cccc(NC(=O)CN2CCC(c3nccs3)CC2)c1` belongs 1 nM; to `Cc1cc(C(=O)NCN2CCC(c3cccc[n+]3[O-])CC2)ccc1Cl`, 2460 nM. Still for that read-out and setting: for `O=C(NCN1CCC(c2cccc[n+]2[O-])CC1)c1ccccn1` the value was 3150 nM; for `Cc1cccc(NC(=O)CN2CCC(c3ccccc3C#N)CC2)c1`, 8 nM. Still for that read-out and setting: for `c1ccc(C2CCN(Cc3nc4ccccc4[nH]3)CC2)nc1` the value was 12 nM; for `CC(C)Oc1cccc(NC(=O)CN2CCC(c3cccc[n+]3[O-])CC2)c1`, 555 nM.

Compound `O=C(NCN1CCC(c2cccc[n+]2[O-])CC1)c1ccc(F)c(Cl)c1` displayed an EC50 of 63 nM. The same measure, in the same setting: for `Cc1cccc(NC(=O)CN2CCC(c3ncccc3C#N)CC2)c1` the value was 36 nM; for `CCOc1cccc(C(=O)NCN2CCC(c3cccc[n+]3[O-])CC2)c1`, 324 nM. `O=C(CN1CCC(c2cccc[n+]2[O-])CC1)Nc1ccccc1F`: the EC50 worked out at 270 nM. In turn, `Cc1cc(NC(=O)CN2CCC(c3cccc[n+]3[O-])CC2)ccc1F` displayed an EC50 of 18 nM. Same read-out and setting: to `N#Cc1cccc(C(=O)NCN2CCC(c3cccc[n+]3[O-])CC2)c1` belongs 840 nM; to `Cc1ccc(C(=O)NCN2CCC(c3cccc[n+]3[O-])CC2)cc1C(F)(F)F`, 85 nM; to `O=C(CN1CCC(c2cccc[n+]2[O-])CC1)Nc1cc(Cl)cc(Cl)c1`, 160 nM. For `Cc1cccc(C)c1NC(=O)CN1CCC(c2cccc[n+]2[O-])CC1`, a half-maximal response (EC50) required 346 nM.

In turn, `O=C(CN1CCC(c2cccc[n+]2[O-])CC1)Nc1ccc(F)cc1` gave an EC50 of 85 nM.

For the compound `Cc1ccc(Cl)cc1NC(=O)CN1CCC(c2cccc[n+]2[O-])CC1`, it took 126 nM to reach a half-maximal effect (EC50). For `[O-][n+]1ccccc1C1CCN(Cc2nc3ccccc3[nH]2)CC1`, the midpoint of the response, the EC50, lay at 54 nM. Take `Cc1cccc(NC(=O)CN2CCC(c3ccccc3C)CC2)c1`: the response was half-maximal at 340 nM (EC50).

In the case of `Cc1cccc(NC(=O)CN2CCC(c3ccc(O)cn3)CC2)c1`, the EC50 amounted to 3.8 nM. Same read-out and setting: to `O=C(NCN1CCC(c2cccc[n+]2[O-])CC1)c1cc(Cl)cc(Cl)c1` belongs 45 nM.

In turn, `O=C(CN1CCC(c2cccc[n+]2[O-])CC1)Nc1cccc(-c2ccccc2)c1` yielded an EC50 of 360 nM. For the compound `Cc1cccc(NC(=O)CN2CCC(c3ccccc3F)CC2)c1`, the EC50 is 1 nM. `Cc1cc(C(=O)NCN2CCC(c3cccc[n+]3[O-])CC2)ccc1F`: the midpoint of the response, the EC50, lay at 50 nM. Still for that read-out and setting: for `Cc1cc(C)cc(C(=O)NCN2CCC(c3cccc[n+]3[O-])CC2)c1` the value was 90 nM; for `O=C(CN1CCC(c2cccc[n+]2[O-])CC1)Nc1ccc(F)cc1F`, 103 nM; for `O=C(CN1CCC(c2ccccn2)CC1)Nc1c(Cl)cc(Cl)cc1Cl`, 145 nM.

`O=C(CN1CCC(c2cccc[n+]2[O-])CC1)Nc1cccc(C(F)(F)F)c1` came in with a half-maximal effective concentration (EC50) of 76 nM. Same read-out and setting: for `CCc1cccc(C)c1NC(=O)CN1CCC(c2ccccn2)CC1` the value was 111 nM; for `Cc1cc(C)cc(NC(=O)CN2CCC(c3cccc[n+]3[O-])CC2)c1`, 52 nM. On the same count and under the same terms, to `O=C(CN1CCC(c2cccc[n+]2[O-])CC1)Nc1cccc(Cl)c1` belongs 62 nM. `Cc1cc(Cl)cc(C)c1NC(=O)CN1CCC(c2ccccn2)CC1`: a half-maximal effect (EC50) was put at 240 nM. On to `O=C(CN1CCC(c2cccc[n+]2[O-])CC1)Nc1cccc(OC(F)(F)F)c1`, for which the EC50 is 135 nM. Still for that read-out and setting: for `Cc1cc(Br)ccc1NC(=O)CN1CCC(c2cccc[n+]2[O-])CC1` the value was 66 nM; for `O=C(CN1CCC(c2cccc[n+]2[O-])CC1)NC1CCCCC1`, 294 nM; for `O=C(CN1CCC(c2cccc[n+]2[O-])CC1)Nc1cccc(Cl)c1Cl`, 180 nM. Still for that read-out and setting: for `COc1cccc(C)c1NC(=O)CN1CCC(c2ccccn2)CC1` the value was 40 nM; for `CSc1cccc(NC(=O)CN2CCC(c3cccc[n+]3[O-])CC2)c1`, 100 nM; for `Cc1cccc(NC(=O)CN2CCC(c3ccccc3)CC2)c1`, 170 nM. `O=C(NCN1CCC(c2cccc[n+]2[O-])CC1)c1cnccc1Cl`: the EC50 was 1290 nM.

As to `Cc1cccc(NC(=O)CN2CCC(c3cccc(F)c3)CC2)c1`, a half-maximal response (EC50) required 512 nM. The same measure, in the same setting: for `O=C(NCN1CCC(c2cccc[n+]2[O-])CC1)c1ccc2ccccc2c1` the value was 115 nM.

A further data set deals with T1, D(4) dopamine receptor (Homo sapiens). In words: Activity at human D4.4 receptor in HEK293 cells co-expressing Galphaqo5 by FLIPR. It is filed as functional, cell-based. Conditions: filed as partial agonist.
Take `O=C(NCN1CCC(c2cccc[n+]2[O-])CC1)c1ccccc1`: the Activity result was “Partial agonist”. On to `c1ccc(N2CCN(Cc3nc4ccccc4[nH]3)CC2)nc1`, for which the Activity entry is “Partial agonist”. For the compound `Cc1cccc(NC(=O)CN2CCC(c3ccc(O)cc3)CC2)c1`, the Activity result is “Partial agonist”. Still for that read-out and setting: for `Cc1cccc(NC(=O)CN2CCC(c3cccc(O)c3)CC2)c1` the value was “Partial agonist”; for `[O-][n+]1ccccc1C1CCN(Cc2nc3ccccc3[nH]2)CC1`, “Partial agonist”. On to `O=C(CN1CCC(c2cccc[n+]2[O-])CC1)NC1CCCCC1`, for which the Activity entry was “Partial agonist”.

A further data set has as its system Rattus norvegicus. Briefly: Proerectile activity in rat measured as incidence of penile erection at 0.1 umol/kg, sc. It is filed as functional.
Details: not given
Put shortly: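 Conscious male rats were given a single subcutaneous injection and observed for penile erections over the following 60 min. The read-out was the incidence of erections, expressed as % of animals ± SEM (n = 12–32 animals per group), with significance tested against controls. The value is the maximal incidence at the maximally effective dose.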
On to `CN1CCc2cccc3c2[C@H]1Cc1ccc(O)c(O)c1-3` [APOMORPHINE], for which the Activity is given as 91%.

System in the next data set: not listed separately
Briefly: Agonist activity at ferret D4 receptor in HEK293 cells coexpressing G-alpha-qo5 by FLIPR. It is filed as functional, cell-based, Mustela putorius furo. As to conditions: Mustela putorius. In short, it runs like this: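 HEK cells cotransfected with ferret D4 receptor and chimeric G protein Gqo5, with receptor activation read as a calcium flux signal on FLIPR. EC50 is the concentration giving half-maximal activation.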
`CN1CCc2cccc3c2[C@H]1Cc1ccc(O)c(O)c1-3` [APOMORPHINE]: the EC50 is 1.5 nM. On the same count and under the same terms, for `NCCc1ccc(O)c(O)c1` [DOPAMINE] the value was 2.7 nM.

System in the next data set: not listed separately
Briefly: Bioavailability in Sprague-Dawley rat at 1 mg/kg, po. It is filed as ADME, organism-based. Conditions: in vivo. In short, it runs like this: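 Single 1 mg/kg dose given iv, sc or orally to Sprague-Dawley rats, dogs and monkeys; plasma concentrations followed over time (mean ± SEM, n = 3). Cmax, AUC, half-life, clearance and bioavailability calculated from the curves.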
Compound `Cc1cccc(NC(=O)CN2CCC(c3ccc(O)cn3)CC2)c1` showed a bioavailability of 0%.

System in a further data set: not listed separately
In words: Agonist activity at ferret D4 receptor in HEK293 cells coexpressing G-alpha-qo5 by FLIPR relative to dopamine.
Details: not given
It is filed as functional, Mustela putorius furo.
The compound `CN1CCc2cccc3c2[C@H]1Cc1ccc(O)c(O)c1-3` [APOMORPHINE] showed an Efficacy of 84%.

In general, EC50 refers to the concentration needed to bring the measured effect to its halfway point. Usually bioavailability stands for the share of a dose that reaches the circulation, judged against a reference dose that is usually intravenous.

The record behind these values is ChEMBL document CHEMBL1137302 (J Med Chem, 2006).
